Test results reported in ChEMBL document CHEMBL1148946, “Farinosones A-C, neurotrophic alkaloidal metabolites from the entomogenous deuteromycete Paecilomyces farinosus” (J Nat Prod, 2004).

Key:
PC-12 [1] = assay: Induction of neuritogenic activity in rat PC12 cells assessed as cells with length of one cell diameter at 50 uM after 48 hrs by phase contrast microscope; type: functional
Outline: (§1)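 PC-12 cells (DSMZ) were primed 5 days in DMEM with 1% HS, 0.5% FBS and 50 ng/mL NGF, then put back in full-serum DMEM. Cells were dispersed through a 21-gauge needle, seeded at 1 × 10^5 cells/mL on collagen-coated wells and allowed 4 h. Compound at final 20 or 50 µM (0.2% MeOH or DMSO) for 48 h; NGF 50 ng/mL control. Phase-contrast scoring of 300 cells in three areas of two wells.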

PC-12 [2] = assay: Induction of neuritogenic activity in rat PC12 cells assessed as round cells without differention at 50 uM after 48 hrs by phase contrast microscope; type: functional; outline: as §1
PC-12 [3] = assay: Induction of neuritogenic activity in rat PC12 cells assessed as cells with longer than one cell diameter at 50 uM after 48 hrs by phase contrast microscope; type: functional; outline: as §1
PC-12 [4] = assay: Induction of neuritogenic activity in rat PC12 cells assessed as round cells without differention at 20 uM after 48 hrs by phase contrast microscope; type: functional; outline: as §1
PC-12 [5] = assay: Induction of neuritogenic activity in rat PC12 cells assessed as cells with length of one cell diameter at 20 uM after 48 hrs by phase contrast microscope; type: functional; outline: as §1
PC-12 [6] = assay: Cytotoxicity against rat PC12 cells at 0.1 to 50 uM after 4 hrs; type: cell-based; conditions: pc-12, 2 days, in the assay text read “after 2 days” for “after 4 hrs”
Outline: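 MTT viability in PC-12 cells (DSMZ) in DMEM with 10% HS, 5% FBS and pen/strep; 5 × 10^4 cells/mL seeded, 1 h at 37 °C, then MeOH or DMSO stocks diluted in DMEM to 50, 20, 10, 1, 0.1 µM. Cells exposed 2 days at 37 °C, 5% CO2. MTT added for 4 h, SDS lysis overnight, OD 544 nm. Quadruplicate, mean ± SD; 0.2% MeOH/1% DMSO taken as 100% viability.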

PC-12 [7] = assay: Induction of neuritogenic activity in rat PC12 cells assessed as cells with flattened appearance at 50 uM after 48 hrs by phase contrast microscope; type: functional; outline: as §1
PC-12 [8] = assay: Induction of neuritogenic activity in rat PC12 cells assessed as cells with flattened appearance at 20 uM after 48 hrs by phase contrast microscope; type: functional; outline: as §1

SMILES | Activity (PC-12 [1]) [%] | Activity (PC-12 [2]) [%] | Activity (PC-12 [3]) [%] | Activity (PC-12 [4]) [%] | Activity (PC-12 [5]) [%] | Activity (PC-12 [6]) | Activity (PC-12 [7]) [%] | Activity (PC-12 [8]) [%]
CCC(C)/C=C(C)/C=C/C=C/C=C/C(=O)c1c(O)c(-c2ccc(O)cc2)c[nH]c1=O (stereo not drawn) [FARINOSONE A] | 60 | 30 | 10 | 60 | 40 | Non-toxic | – | –
CCC(C)/C=C(C)/C=C/C=C/C=C/C(=O)c1c(O)c(-c2ccc(O)cc2)cn(O)c1=O (stereo not drawn) [FARINOSONE B] | – | – | – | – | – | Non-toxic | – | –
CC(/C=C/C(=O)NC(CO)Cc1ccc(O)cc1)=C\C(C)CC(=O)O (stereo not drawn) [FARINOSONE C] | 13 | 27 | – | 47 | – | Non-toxic | 60 | 53
